Screening data from PubChem BioAssay.
Most compounds without a hit are left out; they make up all but 1.7% or so of the library.
PP5 inh: PP5 (human) phosphatase inhibition | P53041 | purified PP5c, OMFP substrate fluorescence | inhibition, % at 6.7 µM | 320,000 tested, 0.18% active;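 active means inhibition above the campaign's mean inhibition across all tested compounds plus 3 SD, cut at about 9.5% in these data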
core dimer inh: HCV core protein dimerization inhibition | TR-FRET GST/Flag-core106 dimerization, 1536-well | inhibition, % at 5 µM | 300,000 tested, 0.33% active;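 active means inhibition above the mean of all tested compounds plus 3 SD, set per screening campaign, cut at about 45% in these data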
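Assay system: Tagged HCV core106 pair (GST and Flag) | Buffer or medium: KF-containing HEPES buffer, pH 7.45, DTT, CHAPS, BSA | Also added: Eu donor and XL665 acceptor anti-tag antibodies | Dosing: One concentration, 5 µM, in 0.5% DMSO | Timing: 4 h at 22.5 °C | Technique: TR-FRET 671 and 617 nm emission | Repeats: Singlicate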
PP1 counter: PP1-alpha (human) inhibition in PP5 counter-screen | P62136 | purified PP1alpha, OMFP fluorescence | inhibition, % at 6.7 µM | 320,000 tested, 0.9% active;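 active means inhibition above the mean inhibition of all tested compounds plus 3 SD, computed separately for each screening campaign, cut at about 15% in these data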
Target sequence (P62136 whole entry, looked up): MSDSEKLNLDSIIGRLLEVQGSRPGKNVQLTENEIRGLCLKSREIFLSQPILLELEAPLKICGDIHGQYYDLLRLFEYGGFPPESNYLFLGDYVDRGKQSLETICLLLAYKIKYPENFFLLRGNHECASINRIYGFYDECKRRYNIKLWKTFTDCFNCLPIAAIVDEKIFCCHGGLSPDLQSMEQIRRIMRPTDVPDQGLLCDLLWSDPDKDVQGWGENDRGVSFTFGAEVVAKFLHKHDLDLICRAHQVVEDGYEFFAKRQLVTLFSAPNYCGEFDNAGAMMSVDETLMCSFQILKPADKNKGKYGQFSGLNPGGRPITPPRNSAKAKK
EBNA-1 inhibitor: blocks EBNA-1 binding to DNA; inhibition, % at 14.8 µM; 300,000 tested, 0.34% active; EBNA-1 DNA binding, fluorescence polarization; in the data active means inhibition above about 28%
ZTA counter: counter-screen for EBNA-1 inhibitors: inhibitors of Epstein-Barr virus ZTA; P03206; ZTA-DNA binding, fluorescence polarization; inhibition, % at 11 µM; 320,000 tested, 0.15% active; in the data active means inhibition above about 33%
Target sequence (P03206 whole entry, looked up): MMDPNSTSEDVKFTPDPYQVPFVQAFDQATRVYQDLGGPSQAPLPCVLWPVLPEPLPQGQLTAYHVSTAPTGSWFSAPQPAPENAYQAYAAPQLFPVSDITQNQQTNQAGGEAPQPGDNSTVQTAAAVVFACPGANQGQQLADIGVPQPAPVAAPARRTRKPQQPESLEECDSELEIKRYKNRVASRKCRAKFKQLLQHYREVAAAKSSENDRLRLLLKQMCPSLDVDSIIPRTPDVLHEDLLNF
PP5 conf: PP5 (human) inhibition, confirmation | shares compounds with PP5 inh | Purified PP5, fluorogenic phosphatase substrate, fluorescence | inhibition, % at 6.7 µM | 460 tested, 22% active; in the data active means inhibition above about 9.5%
PP1 counter 3x: PP1 phosphatase inhibition, counter-screen for PP5 inhibitors; PP1 enzyme, fluorescent phosphatase substrate; AID 2355; shares compounds with PP5 inh; inhibition, % at 6.7 µM; 460 tested, 4% active; in the data active means inhibition above about 16%
A number is an active result; 0 = inactive; - = no result shown.

SMILES | PP5 inh | core dimer inh | PP1 counter | EBNA-1 inhibitor | ZTA counter | PP5 conf | PP1 counter 3x
Cn1c(=O)c2[nH]c(-c3cccnc3)nc2n(C)c1=O | 13.7 | 0 | 0 | 0 | 0 | 0 | 0
CCCCNS(=O)(=O)c1ccc(NC(=O)C(Sc2ccccc2)c2ccccc2)cc1 (stereo not given) | 10.3 | 0 | 0 | 0 | 0 | 0 | 0
COc1ccc(C2C3=C(CC(C)(C)CC3=O)Oc3ncn(Cc4ccccc4)c(=N)c32)cc1 (stereo not given) | 10.9 | 0 | 0 | 0 | 0 | 0 | 0
Nc1c(C(O)(C(F)(F)F)C(F)(F)F)cc(C(O)(C(F)(F)F)C(F)(F)F)c2ccccc12 | 12.6 | 0 | 0 | 0 | 0 | 14.6 | 0
CCN1CCN(S(=O)(=O)c2ccc(Cl)c(C(=O)Nc3ccccc3N3CCCC3)c2)CC1 | 0 | 0 | 0 | 0 | 0 | - | -
Cc1cc(C(=O)Nc2ccc(F)c(Cl)c2)on1 | 0 | 0 | 0 | 0 | 0 | - | -
COc1cc(C(=O)Nc2cc(-c3cn4cccnc4n3)ccc2C)cc(OC)c1OC | 0 | 0 | 0 | 0 | 0 | - | -
Cc1ccc(S(=O)(=O)Nc2ccc(NC(=O)Nc3cccc(C(F)(F)F)c3)cc2)cc1 | 10.7 | 0 | 0 | 0 | 0 | 0 | 0
Cc1ccc(C)c(NC(=O)Cn2cnc3c(oc4ccccc43)c2=O)c1 | 0 | 0 | 0 | 0 | 0 | - | -
COc1ccccc1/C=N/Nc1cc(N(C)C)nc(N(C)C)n1 | 18.2 | 0 | 0 | 0 | 0 | 29.7 | 0
Cc1ccsc1/C=N/NC(=O)c1c[nH]c2ccccc12 | 0 | 0 | 0 | 0 | 0 | - | -
CN(C)c1cc(N/N=C\c2ccccc2)nc(N(C)C)n1 | 15.8 | 0 | 0 | 0 | 0 | 38.3 | 0
CN(CCO)c1cc(N2CCN(C(=O)c3ccco3)CC2)c2nonc2c1[N+](=O)[O-] | 0 | 0 | 0 | 0 | 0 | - | -
O=C(Nc1ncc(Cc2ccccc2Cl)s1)C1=NCCN1 | 0 | 0 | 0 | 0 | 0 | - | -
CC(OC(=O)CN1C(=O)c2ccccc2C1=O)C(=O)NC1CCCCC1C (stereo not given) | 0 | 0 | 0 | 0 | 0 | - | -
CN1CCN(C(=S)Nc2ccc(S(N)(=O)=O)cc2)CC1 | 0 | 0 | 0 | 0 | 0 | - | -
CN1C=CC=C/C1=C1\SC(=S)N(C2CCCCC2)C1=O | 9.7 | 0 | 0 | 0 | 0 | 0 | 0
Cc1ccc(S(=O)(=O)N2CCOC2CNC(=O)C(=O)NCCN2CCOCC2)cc1 (stereo not given) | 0 | 0 | 0 | 0 | 0 | - | -
CC1CC(C)CN(C(=O)c2ccc3c(=O)n(Cc4ccc5c(c4)OCO5)c(=S)[nH]c3c2)C1 (stereo not given) | 11.1 | 0 | 0 | 0 | 0 | 0 | 0
O=c1c2cc(N3CCOCC3)ccc2[nH]c(=S)n1Cc1ccco1 | 10.4 | 0 | 0 | 0 | 0 | 0 | 0
O=S(=O)(O)c1cc(O)c2c(O)c(N=Nc3cc(Cl)ccc3O)c(S(=O)(=O)O)cc2c1 | 0 | 0 | 0 | 0 | 0 | - | -
COc1ccc(OC)c(C2=Nn3c(nnc3-c3cccc(OC(C)C)c3)SC2)c1 | 12.4 | 0 | 0 | 0 | 0 | 0 | 0
CC(=O)N1c2ccc(S(=O)(=O)N3CCC(C(=O)NC(C)c4ccccc4)CC3)cc2CC1C (stereo not given) | 0 | 0 | 0 | 0 | 0 | - | -
COc1ccc(C2CC(c3ccccc3)=NN2C(=O)COC(=O)c2cccnc2Cl)cc1 (stereo not given) | 0 | 0 | 0 | 0 | 0 | - | -
N#Cc1c(NC(=O)c2ccc(Br)o2)n(-c2ccccc2)c2nc3ccccc3nc12 | 11.5 | 0 | 0 | 0 | 0 | 32.9 | 16.3
SMILES | PP5 inh | core dimer inh | PP1 counter | EBNA-1 inhibitor | ZTA counter | PP5 conf | PP1 counter 3x
Cc1oc2c(cc(NS(=O)(=O)c3ccc4c5c(cccc35)C(=O)N4)c3ccccc32)c1C(=O)OC(C)C | 0 | 0 | 0 | 0 | 0 | - | -
Fc1cccc(F)c1/C=C/c1ccc2ccccc2n1 | 0 | 0 | 0 | 0 | 0 | - | -
COc1cccc(C2C(C(=O)c3ccc(C)o3)=C(O)C(=O)N2c2cc(C)on2)c1 (stereo not given) | 0 | 0 | 0 | 0 | 0 | - | -
O=C(c1ccc(F)cc1F)N1CCCN(c2nc(-c3ccccc3)ns2)CC1 | 0 | 0 | 0 | 0 | 0 | - | -
Cc1cc(C)c(S(=O)(=O)/N=C2/C=C(Sc3ncn[nH]3)C(=O)c3ccccc32)cc1C | 11.4 | 0 | 0 | 0 | 0 | 32.4 | 0
CCOc1cc(S(=O)(=O)n2cc(-c3ccc(F)cc3)c(N)n2)cc(OCC)c1OCC | 11.1 | 0 | 0 | 0 | 0 | 0 | 0
Cc1cc(OCC(F)(F)C(F)(F)C(F)(F)C(F)(F)C(F)(F)C(F)F)nc(N)n1 | 15.2 | 0 | 0 | 0 | 0 | 0 | 0
Cc1cccc(C)c1Nc1nnc(SCc2nc3ccccc3c(=O)[nH]2)s1 | 0 | 0 | 0 | 0 | 0 | - | -
Cc1ccc(S(=O)(=O)N2CCC(C(=O)OCCOc3cccc(C)c3)CC2)cc1 | 0 | - | 0 | - | 0 | - | -
COc1ccc(/C=N/Nc2cc(N(C)C)nc(N(C)C)n2)cc1 | 14.2 | 0 | 0 | 0 | 0 | 42.6 | 0
CNc1ncnc(Sc2ccc(Cl)cc2)c1[N+](=O)[O-] | 0 | 0 | 0 | 0 | 0 | - | -
O=C1OCCC1Sc1nnc(-c2cccc(Br)c2)o1 (stereo not given) | 12.2 | 0 | 0 | 0 | 0 | 0 | 0
Cc1ccccc1C(=O)N1CCC(C(=O)NN2C(=O)NC3(CCCCC3)C2=O)CC1 | 0 | - | 0 | - | 0 | - | -
CCN(CC(=O)Nc1ccc(NC(C)=O)cc1)CC(=O)Nc1cccc(Cl)c1 | 9.8 | 0 | 0 | 0 | 0 | 0 | 0
COc1ccc(C2=Nn3c(nnc3-c3ccncc3)SC2)cc1 | 11.5 | 0 | 0 | 0 | 0 | 0 | 0
CCCc1cc2c(cc1NS(=O)(=O)c1ccc(CCNC(C)=O)cc1)OCO2 | 10.7 | 0 | 0 | 0 | 0 | 0 | 0
CC(=O)c1sc2nc(-c3cccs3)ccc2c1N | 0 | 0 | 0 | 0 | 0 | - | -
O=C(CCc1c[nH]c2ccccc12)NCC(=O)Nc1ccc(F)c(F)c1F | 0 | 0 | 0 | 0 | 0 | - | -
COc1ccc(COC(=O)C2CCN(C(=O)c3ccc(Cl)cc3)CC2)cc1F | 0 | - | 0 | - | 0 | - | -
CN1CCC(NC(=O)Nc2ccc(Br)cc2)CC1 | 12.9 | 0 | 0 | 0 | 0 | 0 | 0
O=C(c1ccco1)N1CCC(c2nc3c(nnn3Cc3ccc(F)cc3)c(=O)[nH]2)CC1 | 0 | 0 | 0 | 0 | 0 | - | -
CC(C)c1ccc(NC2CCCN(C(=O)c3ccnn3C)C2)cc1 (stereo not given) | 0 | 0 | 0 | 0 | 0 | - | -
CCc1ccc(C2=NN(c3ccc(S(N)(=O)=O)cc3)C(c3ccc(F)cc3)C2)cc1 (stereo not given) | 12.0 | 0 | 0 | 0 | 0 | 0 | 0
Cc1[nH]n(-c2ccccc2)c(=O)c1C(C[N+](=O)[O-])c1ccc(F)cc1 (stereo not given) | 12.6 | 0 | 0 | 0 | 0 | 0 | 0
CCN(CC)c1ccc(/C=C2/C(=O)N(c3ccc([N+](=O)[O-])cc3)N=C2N2CCOCC2)cc1 | 0 | 0 | 0 | 0 | 0 | - | -
O=C(O)c1cc(N/N=C/c2ccncc2)ccc1Cl | 10.9 | 0 | 0 | 0 | 0 | 0 | 0
COc1cc(/C=C2/C(=O)N(c3ccc([N+](=O)[O-])cc3)N=C2N2CCOCC2)ccc1O | 16.0 | 0 | 0 | 0 | 0 | 0 | 0
